Sampled rows, rich in hits. Any-hit rate of the full collection: about 4.1%.
FLuc stim CS: firefly luciferase counter-screen for stimulation assays; activation factor at 10 µM; 200,000 tested, under 10 active; P08659; ATPlite luciferase biochemical, luminescence, 10 min; 0 = ATP-free wells, 1 = DMSO control;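 active = luciferase activation factor, scaled between plate controls, of at least 2 with compound at 10 µM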
Target sequence (P08659 whole entry, looked up): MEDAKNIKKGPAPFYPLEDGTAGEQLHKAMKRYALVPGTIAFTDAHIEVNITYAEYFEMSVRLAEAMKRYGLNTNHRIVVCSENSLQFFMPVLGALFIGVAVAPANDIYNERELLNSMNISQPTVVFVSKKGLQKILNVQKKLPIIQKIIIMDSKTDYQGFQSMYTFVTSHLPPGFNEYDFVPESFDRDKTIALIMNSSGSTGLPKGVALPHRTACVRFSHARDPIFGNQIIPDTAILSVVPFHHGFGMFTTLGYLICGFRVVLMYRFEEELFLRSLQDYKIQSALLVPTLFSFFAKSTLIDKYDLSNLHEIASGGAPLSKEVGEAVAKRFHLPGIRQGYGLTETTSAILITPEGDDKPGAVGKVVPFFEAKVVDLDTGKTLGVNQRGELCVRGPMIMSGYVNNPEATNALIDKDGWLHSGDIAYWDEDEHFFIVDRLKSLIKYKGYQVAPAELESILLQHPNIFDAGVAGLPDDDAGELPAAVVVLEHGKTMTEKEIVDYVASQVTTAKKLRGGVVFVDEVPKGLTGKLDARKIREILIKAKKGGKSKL
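Assay system: Luciferase/luciferin detection reagent, cell-free biochemical luciferase assay / Read-out: luciferase activation / Benchmarks: No-ATP low control, compound-free enzyme-plus-ATP high control / Medium: PBS buffer for ATP / Detection: luminescence measurement of luciferase light output / Schedule: 10 min at ambient temperature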
APP 5'UTR act: APP 5'UTR luciferase reporter activation | hit rate 1% among 190,000 | SH-SY5Y APP 5'UTR luciferase reporter, luminescence; zero percent = DMSO vehicle wells | activation, % at 2 µM;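 active = activation above a set limit, based on mean plus 3 SD of controls, cut at about 140% in these data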
FLuc inh counter: Photinus pyralis luciferase inhibition counter-screen | P08659 | ATPLite firefly luciferase biochemical luminescence, 10 min | inhibition, % at 10 µM | hit rate 1.5% among 200,000;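 active = inhibition above about 50% when tested at 10 µM, limit read from the data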
STAT1 activator: activators of IFN-gamma induced STAT1 signaling | NIH 3T3 STAT1-luciferase reporter, luminescence; 100% = IFN-gamma alone, no compound | activation (% of control), % at 5.5 µM | hit rate 2.6% among 200,000;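 active = activation above the screen-wide mean activation plus 3 SD, cut at about 130% in these data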;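 note: raw ratio to IFN-gamma control signal so 100% means no change and 0% no light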
NF-kB expr up: compounds increasing NF-kB expression in human neuronal cells; NF-kB reporter expression; hits give high values; fold change at 12.5 µM; hit rate 1.6% among 190,000; AID 1239; in the data active = fold change above about 3.3
Starred values were filed as active, the others as inactive; . = no result shown.

SMILES | FLuc stim CS | APP 5'UTR act | FLuc inh counter | STAT1 activator | NF-kB expr up
O=C(/C=C/c1ccccc1O)c1ccc(Cl)cc1 | 0.8 | 25 | 18 | 93 | 1.9
Cc1nn(C)cc1/C=C/C(=O)c1ccccc1 | 0.5 | 161* | 54* | 111 | 11*
Cc1ccc2c(c1)N(CC(=O)N1CCN(c3nc4ccccc4s3)CC1)C(=O)C(C)O2 (stereo not drawn) | 1 | 20 | -4 | 104 | 0.67
O=C(Cn1cnc2ccccc2c1=O)c1ccc2c(c1)OCCO2 | 0.6 | 151* | 37 | 137* | 3.6*
CCCCNC(=O)c1c(O)c2cccc3c2n(c1=O)CCC3 | 1.1 | -4 | -10 | 102 | 0.95
COc1ccccc1Oc1ncnc2c1oc1ccccc12 | 1 | -16 | 0 | 107 | 1.1
CCOC(=O)c1sc(=S)n(CC)c1NC(=O)C1CC1 | 1.1 | 0 | -7 | 98 | 1.1
CC1(C)N=C(N)N=C(N)N1c1ccc(F)cc1F | 1.1 | 17 | -8 | 104 | 0.96
S=C(Nc1ccccc1Cl)N1CCC(c2ccccc2)C1 (stereo not drawn) | 0.8 | 130 | 21 | 148* | 3.4*
CC(C)(C)c1ccc(-c2nnc(N)s2)cc1 | 0.1 | 146* | 87* | 132* | 4.9*
O=C(C=C1SCCS1)/C=C/c1ccco1 | 0.3 | 158* | 70* | 114 | 5.9*
Cc1cc(/C=C2/NC(=O)N(c3ccccc3)C2=O)c(C)n1C(C)C | 0.7 | 62 | 26 | 129* | 1.3
COc1cc(C=O)ccc1OCc1ccc(Cl)nc1 | 0.4 | 63 | 59* | 136* | .
COC(=O)/C=C1/SC(=Nc2ccc(C)cc2C)NC1=O | 1 | 14 | -1 | 106 | 1.4
Cc1ccc(NC(=O)N2CCc3ccccc32)cc1C | 0.1 | 160* | 86* | 93 | 9.2*
Cc1ccc(Cl)cc1NC(=O)C1CCCN(S(=O)(=O)c2c(C)noc2C)C1 (stereo not drawn) | 0.9 | 8 | 7 | 98 | 0.93
Fc1cc(F)cc(NC(=S)N2CCC(c3ccccc3)C2)c1 (stereo not drawn) | 0.9 | 66 | 7 | 141* | 2.1
COc1cccc(C(=O)Nc2nc3ccccc3[nH]2)c1 | 0.1 | 150* | 91* | 60 | 2.5
Nc1nonc1N/N=C/c1c(O)ccc2ccccc12 | 1 | -3 | -3 | 75 | 3.3
Cc1cc(N)n(-c2ccc(C(=O)O)cc2)n1 | 1 | 10 | -4 | 96 | 1.4
O=C(Nc1cccc2ccccc12)c1ccc(OC(=S)N2CCOCC2)cc1 | 1.1 | 57 | -6 | 100 | 2.3
CC(C)Oc1ccccc1C1CC(=O)Nc2cc3c(cc21)OCCO3 (stereo not drawn) | 1.2 | -95 | -17 | 90 | 3.9*
O=C(CCCOc1ccccc1)N1CCN(c2ccccn2)CC1 | 1 | 153* | 1 | 129* | 2.9
COC(=O)C1C(=O)C2=C(CC1C)NC(C)=C(C(=O)OC(C)C)C2c1ccc(OC)c(O)c1 (stereo not drawn) | 1 | 11 | -1 | 96 | 0.88
c1ccc(Oc2ccc3ccccc3n2)cc1 | 0.9 | 28 | 8 | 136* | 1.3
SMILES | FLuc stim CS | APP 5'UTR act | FLuc inh counter | STAT1 activator | NF-kB expr up
O=C(CN1CCCCCC1)Nc1cccc([N+](=O)[O-])c1 | 1.1 | 13 | -6 | 106 | 1.1
CN(C)c1ccc(NC(=O)c2ccc([N+](=O)[O-])cc2Cl)cc1 | 0.7 | 105 | 27 | 145* | 1.7
c1ccc(-c2cn3c(n2)-c2ccccc2C3)cc1 | 0.1 | 152* | 87* | 115 | 3.9*
O=C(Nc1ccc2c(c1)OCCO2)c1c(F)c(F)c(F)c(F)c1F | 1 | . | -4 | 99 | 1
Cc1cc2nc3c(c(=O)n2[nH]1)CCCC3 | 1.1 | 6 | -6 | 101 | 1.2
COc1ccc(-n2nc3cc(C)c(NC(C)=O)cc3n2)cc1 | 0.2 | 123 | 81* | 63 | 2.3
CCN(CC)S(=O)(=O)c1cccc(C(=O)N/N=C(\C)c2cccs2)c1 | 0.5 | 112 | 47 | 129* | 2.8
O=c1c2c(-c3ccccc3)csc2nc2n1CCC2 | 1 | -9 | -4 | 100 | 1.1
O=C(CN1CCCCCC1)Nc1ccccc1 | 1 | -4 | 2 | 102 | 0.96
CSc1nsc(SCC(=O)N2CCCCC2)n1 | 1 | 8 | -3 | 130* | 2
CC(C)CNc1ncnc2c1sc1nc(N3CCOCC3)c3c(c12)CC(C)(C)OC3 | 1.1 | 4 | -9 | 101 | 1.1
c1cnc(SCCOc2ccc3c(c2)CCC3)nc1 | 0.8 | . | 17 | 150* | 7.2*
